ChEMBL document CHEMBL4706775, “Discovery of Arylsulfonamide Na1.7 Inhibitors: IVIVC, MPO Methods, and Optimization of Selectivity Profile” (ACS Med Chem Lett, 2021)
Values belong to the molecule of their own block, whether it stands above or below them.

Assays:
[1] = target: Sodium channel protein type 9 subunit alpha (Homo sapiens, UniProt Q15858); experiment: Inhibition of human Nav1.7 alpha expressed in HEK293 cells incubated for 5 mins with 6 consecutive train pulses to -10 mV at 0.1 Hz and holding potential of -65 mV by Qube-automated patch clamp assay; assay type: cell-based
[2] = target: Sodium channel protein type 8 subunit alpha (Homo sapiens, UniProt Q9UQD0); experiment: Inhibition of human Nav1.6 alpha expressed in HEK293 cells incubated for 5 mins with 6 consecutive train pulses to -10 mV at 0.1 Hz and holding potential of -65 mV by Qube-automated patch clamp assay; assay type: ADME, cell-based
[3] = Apparent permeability in MDCK cells by Monolayer assay; assay type: ADME, cell-based, Canis lupus familiaris; details: dog
[4] = Inhibition of rhesus monkey Nav1.7 alpha expressed in HEK293 cells; assay type: cell-based, Macaca mulatta
[5] = Protein binding in mouse plasma; assay type: ADME, cell-free; details: read-out: PPB (converted)
[6] = Protein binding in human plasma; assay type: ADME, cell-free; details: read-out: PPB (converted)
[7] = Protein binding in rhesus monkey plasma; assay type: ADME, cell-free, Macaca mulatta; details: read-out: PPB (converted)
P-glycoprotein [8] = experiment: Substrate activity at human p-glycoprotein assessed as efflux ratio of permeability across basal to apical membrane over apical to basal membrane; assay type: ADME; details: not told
P-glycoprotein [9] = experiment: Substrate activity at rat p-glycoprotein assessed as efflux ratio of permeability across basal to apical membrane over apical to basal membrane; assay type: ADME; details: not told
[10] = Drug concentration in mouse brain at 100 mg/kg, po measured after 1.25 hrs; assay type: ADME, organism-based; details: read-out: Ct
[11] = Drug concentration in mouse plasma at 100 mg/kg, po measured after 1.25 hrs; assay type: ADME, organism-based
[12] = Drug concentration in mouse CSF at 100 mg/kg, po measured after 1.25 hrs; assay type: ADME, organism-based, Cerebrospinal fluid; details: read-out: Ct
[13] = Kinetic solubility of compound at pH 2 by HPLC analysis; assay type: physicochemical; details: buffer, read-out: Kinetic_solubility
[14] = Kinetic solubility of compound at pH 7 by HPLC analysis; assay type: physicochemical; details: buffer, read-out: Kinetic_solubility
Cytochrome P450 3A4 = Cytochrome P450 3A4 (Homo sapiens, UniProt P08684); experiment: Inhibition of CYP3A4 (unknown origin); assay type: ADME
Cytochrome P450 2C9 = Cytochrome P450 2C9 (Homo sapiens, UniProt P11712); experiment: Inhibition of CYP2C9 (unknown origin); assay type: ADME
Cytochrome P450 2D6 = Cytochrome P450 2D6 (Homo sapiens, UniProt P10635); experiment: Inhibition of […] (unknown origin); assay type: ADME
[15] = target: T1, Nuclear receptor subfamily 1 group I member 2 (Homo sapiens, UniProt O75469); experiment: Activation of PXR (unknown origin); assay type: ADME
T1 sequence (O75469 whole entry): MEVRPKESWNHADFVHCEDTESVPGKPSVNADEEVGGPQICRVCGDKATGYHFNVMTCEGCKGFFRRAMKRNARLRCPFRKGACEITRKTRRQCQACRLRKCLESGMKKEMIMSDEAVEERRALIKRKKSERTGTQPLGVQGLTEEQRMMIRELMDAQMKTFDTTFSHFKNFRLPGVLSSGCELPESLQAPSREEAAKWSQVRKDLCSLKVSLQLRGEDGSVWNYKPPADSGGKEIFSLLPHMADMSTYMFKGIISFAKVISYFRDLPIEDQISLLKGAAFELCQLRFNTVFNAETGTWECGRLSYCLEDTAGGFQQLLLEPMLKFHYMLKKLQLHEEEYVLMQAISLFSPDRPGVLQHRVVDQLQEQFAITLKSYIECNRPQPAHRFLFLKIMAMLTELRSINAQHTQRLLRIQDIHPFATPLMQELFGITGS

[16] = Clearance in rat; assay type: ADME; details: in vivo
[17] = Volume of distribution at steady state in rat; assay type: ADME; details: in vivo, read-out: Vdss
[18] = Half life in rat; assay type: ADME; details: in vivo
[19] = Intrinsic Clearance in dog; assay type: ADME, Canis lupus familiaris
[20] = Volume of distribution at steady state in dog; assay type: ADME, Canis lupus familiaris; details: in vivo, read-out: Vdss
[21] = Half life in dog; assay type: ADME, Canis lupus familiaris; details: in vivo
[22] = Intrinsic Clearance in rhesus monkey; assay type: ADME, Macaca mulatta
[23] = Volume of distribution at steady state in rhesus monkey; assay type: ADME, Macaca mulatta; details: in vivo, read-out: Vdss
[24] = Half life in rhesus monkey; assay type: ADME, Macaca mulatta; details: in vivo
Mus musculus [25] = experiment: Reversal of formalin-induced nociception in po dosed C57BL/6 mouse pretreated with compound for 15 mins followed by formalin challenge and measured after 20 to 35 mins; assay type: functional; details: time min <=75
How it was run: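 C57BL/6 mice given compound orally at three dose levels or vehicle (10% Tween 80, 5 mL/kg) 15 min before formalin injection; nociceptive behaviors scored in phase 1 and phase 2; N = 8/group; within-subject ANOVA and 1-sample t test versus vehicle.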

[26] = Drug concentration in plasma of formalin-induced C57BL/6 mouse model of formalin-induced pain at 30 mg/kg, po pretreated with compound for 15 mins followed by formalin challenge and measured after […]; assay type: ADME, organism-based
[27] = Drug concentration in plasma of formalin-induced C57BL/6 mouse model of formalin-induced pain at 100 mg/kg, po pretreated with compound for 15 mins followed by formalin challenge and measured after […]; assay type: ADME, organism-based
[28] = Drug concentration in plasma of formalin-induced C57BL/6 mouse model of formalin-induced pain at 300 mg/kg, po pretreated with compound for 15 mins followed by formalin challenge and measured after […]; assay type: ADME, organism-based
[29] = Selectivity ratio of IC50 for human Nav 1.6 alpha expressed in HEK293 cells to IC50 for human Nav 1.7 alpha expressed in HEK293 cells
Mus musculus [30] = organism: Mus musculus; experiment: Analgesic activity in mouse models of formalin-induced nociception assessed as reduction in paw pain; assay type: functional
[31] = Oral bioavailability in rhesus monkey; assay type: ADME, organism-based, Macaca mulatta; details: in vivo
[32] = Oral bioavailability in rat; assay type: ADME, organism-based; details: in vivo
[33] = Oral bioavailability in dog; assay type: ADME, organism-based, Canis lupus familiaris; details: in vivo
Nav1.5 = Nav1.5 (Homo sapiens, UniProt Q14524); experiment: Inhibition of human Nav1.5 alpha expressed in HEK293 cells expressed in HEK293 cells incubated for 5 mins with 6 consecutive train pulses to -10 mV at 0.1 Hz and holding potential of -65 mV by Qube-automated patch clamp assay; assay type: ADME, cell-based; details: HEK293 cells expressing human Nav1.5 alpha
[34] = Selectivity ratio of IC50 for human Nav 1.5 expressed in HEK293 cells to IC50 for human Nav 1.7 alpha expressed in HEK293 cells
[35] = Dissociation constant, pKa of the sulfonamide compound; assay type: physicochemical
[36] = Dissociation constant, pKa of the amine compound; assay type: physicochemical
PXR = target: T2, PXR (Homo sapiens, UniProt O75469); experiment: Activation of PXR (unknown origin) relative to control; assay type: ADME
T2 sequence (O75469 whole entry): T1 sequence (O75469 whole entry)

[37] = Distribution coefficient, log D of the compound by MSD HPLC analysis; assay type: physicochemical; details: octanol/water
[38] = Clearance in dog; assay type: ADME, Canis lupus familiaris; details: in vivo
[39] = Clearance in rhesus monkey; assay type: ADME, Macaca mulatta; details: in vivo
[40] = Unbound plasma concentration in rhesus monkey at 19.2 mg/kg; assay type: ADME, organism-based, Macaca mulatta; details: in vivo
How it was run: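 Anesthetized rhesus monkeys, n = 4, imaged by olfactory-bulb fMRI over 2 h; IV infusion in 30% Captisol (~8 mL/animal) started at 1 h and continued for 1 h; unbound plasma concentration determined alongside olfactory inhibition.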

Mus musculus [41] = experiment: Analgesic activity against formalin-induced nociception in po dosed C57BL/6J mouse pretreated with compound for 15 mins followed by formalin challenge and measured after […]; assay type: functional, organism-based
[42] = Intrinsic clearance in rat at 0.05 mg/kg, iv administered as cassette dose or 2 mg/kg, iv administered as single dose; details: in vivo

Chain of Sodium channel protein type 8 subunit alpha (Q9UQD0 whole entry): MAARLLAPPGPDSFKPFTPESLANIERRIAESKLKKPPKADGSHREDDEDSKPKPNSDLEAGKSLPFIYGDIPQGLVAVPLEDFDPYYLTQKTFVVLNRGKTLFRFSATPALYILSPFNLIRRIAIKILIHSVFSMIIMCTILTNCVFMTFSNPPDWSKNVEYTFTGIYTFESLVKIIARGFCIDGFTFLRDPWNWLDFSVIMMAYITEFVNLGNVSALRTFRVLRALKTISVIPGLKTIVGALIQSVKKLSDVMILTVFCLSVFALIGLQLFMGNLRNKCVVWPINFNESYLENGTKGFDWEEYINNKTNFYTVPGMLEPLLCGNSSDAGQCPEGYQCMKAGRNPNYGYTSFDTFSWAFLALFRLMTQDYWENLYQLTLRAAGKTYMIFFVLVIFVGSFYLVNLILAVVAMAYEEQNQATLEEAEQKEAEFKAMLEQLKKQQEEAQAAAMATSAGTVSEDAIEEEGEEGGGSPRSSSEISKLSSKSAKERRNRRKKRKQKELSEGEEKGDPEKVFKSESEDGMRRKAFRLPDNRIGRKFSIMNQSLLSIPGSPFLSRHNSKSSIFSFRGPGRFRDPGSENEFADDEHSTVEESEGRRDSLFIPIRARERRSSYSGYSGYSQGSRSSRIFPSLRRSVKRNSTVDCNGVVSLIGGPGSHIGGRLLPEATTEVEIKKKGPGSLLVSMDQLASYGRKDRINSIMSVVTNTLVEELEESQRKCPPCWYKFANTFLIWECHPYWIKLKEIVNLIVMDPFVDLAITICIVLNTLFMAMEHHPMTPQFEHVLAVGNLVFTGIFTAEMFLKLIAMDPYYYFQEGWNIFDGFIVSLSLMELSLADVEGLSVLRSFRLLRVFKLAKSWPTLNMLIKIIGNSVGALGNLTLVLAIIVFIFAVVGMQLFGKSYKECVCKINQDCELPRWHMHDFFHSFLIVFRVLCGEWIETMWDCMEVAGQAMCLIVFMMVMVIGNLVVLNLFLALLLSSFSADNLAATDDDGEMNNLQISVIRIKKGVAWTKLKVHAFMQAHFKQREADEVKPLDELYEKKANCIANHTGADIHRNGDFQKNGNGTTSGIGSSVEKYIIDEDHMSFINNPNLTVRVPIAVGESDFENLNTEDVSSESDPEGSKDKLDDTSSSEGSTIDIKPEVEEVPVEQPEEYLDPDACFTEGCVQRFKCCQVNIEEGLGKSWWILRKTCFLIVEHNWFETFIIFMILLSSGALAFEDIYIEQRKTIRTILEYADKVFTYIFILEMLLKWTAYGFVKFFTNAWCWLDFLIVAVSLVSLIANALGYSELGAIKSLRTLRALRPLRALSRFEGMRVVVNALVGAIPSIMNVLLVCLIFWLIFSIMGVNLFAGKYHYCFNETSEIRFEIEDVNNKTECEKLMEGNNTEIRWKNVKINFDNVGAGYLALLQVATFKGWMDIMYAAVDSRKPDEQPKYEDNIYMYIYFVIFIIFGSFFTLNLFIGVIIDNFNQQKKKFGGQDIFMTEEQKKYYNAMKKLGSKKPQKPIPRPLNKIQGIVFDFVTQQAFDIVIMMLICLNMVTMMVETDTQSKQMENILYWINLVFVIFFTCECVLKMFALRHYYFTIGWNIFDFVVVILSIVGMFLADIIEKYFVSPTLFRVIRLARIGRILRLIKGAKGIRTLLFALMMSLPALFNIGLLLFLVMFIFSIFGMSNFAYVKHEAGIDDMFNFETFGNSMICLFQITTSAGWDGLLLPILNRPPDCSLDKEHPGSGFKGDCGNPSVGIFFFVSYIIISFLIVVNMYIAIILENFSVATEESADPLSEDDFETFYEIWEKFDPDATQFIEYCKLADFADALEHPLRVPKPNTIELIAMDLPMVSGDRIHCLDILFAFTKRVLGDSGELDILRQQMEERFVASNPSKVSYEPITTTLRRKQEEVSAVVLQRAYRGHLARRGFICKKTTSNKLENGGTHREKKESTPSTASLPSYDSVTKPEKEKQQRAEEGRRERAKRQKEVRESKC
Chain of Sodium channel protein type 9 subunit alpha (Q15858 whole entry): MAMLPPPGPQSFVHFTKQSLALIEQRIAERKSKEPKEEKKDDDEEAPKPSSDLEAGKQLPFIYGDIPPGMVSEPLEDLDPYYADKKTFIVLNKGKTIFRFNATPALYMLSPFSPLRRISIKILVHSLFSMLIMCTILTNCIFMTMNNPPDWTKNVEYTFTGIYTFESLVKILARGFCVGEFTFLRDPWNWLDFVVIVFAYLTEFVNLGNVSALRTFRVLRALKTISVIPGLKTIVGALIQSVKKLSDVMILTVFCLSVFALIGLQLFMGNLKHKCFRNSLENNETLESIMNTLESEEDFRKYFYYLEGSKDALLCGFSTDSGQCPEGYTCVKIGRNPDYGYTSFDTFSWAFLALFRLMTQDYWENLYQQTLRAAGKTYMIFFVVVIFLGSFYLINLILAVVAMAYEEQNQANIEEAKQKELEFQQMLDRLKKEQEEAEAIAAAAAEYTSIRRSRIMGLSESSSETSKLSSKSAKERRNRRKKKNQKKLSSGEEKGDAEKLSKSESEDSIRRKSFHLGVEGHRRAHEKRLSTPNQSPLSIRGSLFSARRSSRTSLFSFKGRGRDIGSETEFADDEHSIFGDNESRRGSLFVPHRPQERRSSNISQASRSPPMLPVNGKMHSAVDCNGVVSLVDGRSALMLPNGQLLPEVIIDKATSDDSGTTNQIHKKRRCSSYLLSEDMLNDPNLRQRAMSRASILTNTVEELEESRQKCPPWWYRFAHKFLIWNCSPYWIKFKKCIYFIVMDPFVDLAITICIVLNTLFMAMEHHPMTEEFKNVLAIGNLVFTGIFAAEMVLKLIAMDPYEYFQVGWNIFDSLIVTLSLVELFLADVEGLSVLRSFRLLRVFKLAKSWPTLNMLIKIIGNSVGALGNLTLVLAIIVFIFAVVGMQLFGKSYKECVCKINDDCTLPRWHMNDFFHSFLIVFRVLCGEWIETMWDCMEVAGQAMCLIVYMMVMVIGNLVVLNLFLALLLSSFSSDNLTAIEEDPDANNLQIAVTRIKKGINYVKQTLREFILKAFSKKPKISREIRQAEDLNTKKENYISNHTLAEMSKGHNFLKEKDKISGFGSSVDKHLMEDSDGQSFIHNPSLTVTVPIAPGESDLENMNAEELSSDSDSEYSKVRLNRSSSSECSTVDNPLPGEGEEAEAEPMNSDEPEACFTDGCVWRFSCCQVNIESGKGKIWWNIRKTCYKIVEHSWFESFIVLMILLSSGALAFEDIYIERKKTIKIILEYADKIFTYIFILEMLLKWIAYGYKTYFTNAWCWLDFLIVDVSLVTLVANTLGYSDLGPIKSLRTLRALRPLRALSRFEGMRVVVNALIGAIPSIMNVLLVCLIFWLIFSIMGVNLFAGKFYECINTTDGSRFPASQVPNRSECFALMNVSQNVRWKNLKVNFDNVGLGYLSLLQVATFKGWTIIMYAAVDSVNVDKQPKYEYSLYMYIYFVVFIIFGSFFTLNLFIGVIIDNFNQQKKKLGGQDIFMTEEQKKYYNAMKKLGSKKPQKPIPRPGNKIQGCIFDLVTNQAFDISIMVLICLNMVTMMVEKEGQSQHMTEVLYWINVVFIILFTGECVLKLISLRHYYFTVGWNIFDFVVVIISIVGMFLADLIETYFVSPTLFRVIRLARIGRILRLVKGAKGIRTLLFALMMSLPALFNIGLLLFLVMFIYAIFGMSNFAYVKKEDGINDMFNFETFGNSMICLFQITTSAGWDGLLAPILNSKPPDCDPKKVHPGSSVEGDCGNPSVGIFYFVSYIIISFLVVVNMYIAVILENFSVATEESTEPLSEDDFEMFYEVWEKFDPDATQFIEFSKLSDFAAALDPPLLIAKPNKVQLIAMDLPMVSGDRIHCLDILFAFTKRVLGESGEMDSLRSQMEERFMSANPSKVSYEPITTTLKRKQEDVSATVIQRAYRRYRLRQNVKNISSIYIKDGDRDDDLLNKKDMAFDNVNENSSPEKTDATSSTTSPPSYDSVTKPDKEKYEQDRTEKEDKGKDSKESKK
Chain of Cytochrome P450 2D6 (P10635 whole entry): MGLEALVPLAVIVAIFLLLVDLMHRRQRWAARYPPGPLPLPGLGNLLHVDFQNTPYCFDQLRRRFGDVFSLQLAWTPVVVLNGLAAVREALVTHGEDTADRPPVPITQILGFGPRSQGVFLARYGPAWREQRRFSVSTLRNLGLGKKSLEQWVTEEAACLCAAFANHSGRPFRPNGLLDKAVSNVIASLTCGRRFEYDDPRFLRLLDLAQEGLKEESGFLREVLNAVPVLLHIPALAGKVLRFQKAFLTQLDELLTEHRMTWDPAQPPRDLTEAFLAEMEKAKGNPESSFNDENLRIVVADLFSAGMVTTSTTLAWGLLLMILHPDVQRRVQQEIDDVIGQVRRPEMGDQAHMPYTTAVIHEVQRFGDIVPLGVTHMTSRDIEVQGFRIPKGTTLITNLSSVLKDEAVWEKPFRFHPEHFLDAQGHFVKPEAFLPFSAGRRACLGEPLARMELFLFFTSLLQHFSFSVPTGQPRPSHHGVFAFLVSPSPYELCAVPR
Chain of Cytochrome P450 2C9 (P11712 whole entry): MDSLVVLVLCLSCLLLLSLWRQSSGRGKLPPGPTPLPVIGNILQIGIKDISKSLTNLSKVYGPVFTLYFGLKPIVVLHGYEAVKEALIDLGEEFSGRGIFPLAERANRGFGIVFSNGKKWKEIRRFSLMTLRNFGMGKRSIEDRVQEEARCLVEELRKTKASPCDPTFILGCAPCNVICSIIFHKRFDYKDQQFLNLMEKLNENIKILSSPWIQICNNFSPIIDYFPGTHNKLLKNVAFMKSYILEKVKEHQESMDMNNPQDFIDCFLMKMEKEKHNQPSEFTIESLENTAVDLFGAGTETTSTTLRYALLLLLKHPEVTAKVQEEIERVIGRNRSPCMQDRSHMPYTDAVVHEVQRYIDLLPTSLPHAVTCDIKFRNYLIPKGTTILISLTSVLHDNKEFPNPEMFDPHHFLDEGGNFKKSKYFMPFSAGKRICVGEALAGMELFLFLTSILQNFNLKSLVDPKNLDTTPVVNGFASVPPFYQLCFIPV

IC50 [1]: 1090 nM
IC50 [2]: > 34000 nM
Compound: CN[C@H](CNc1cc(F)c(S(=O)(=O)Nc2ncns2)cc1Cl)Cc1ccccc1

IC50 [1]: 300 nM
IC50 [2]: 18700 nM
Papp [3]: 8 ×10⁻⁶ cm/s
IC50 [4]: 310 nM
fraction unbound [5]: 0.06
fraction unbound [6]: 0.02
fraction unbound [7]: 0.02
efflux ratio (P-glycoprotein [8]): 4.9
efflux ratio (P-glycoprotein [9]): > 14
concentration at 1.25 h [10]: 0.1 µM
concentration at 1.25 h [11]: 4.9 µM
concentration at 1.25 h [12]: 0.005 µM
solubility kinetic [13]: 170 µM
solubility kinetic [14]: 148 µM
IC50 (Cytochrome P450 3A4): > 50000 nM
IC50 (Cytochrome P450 2C9): 28000 nM
IC50 (Cytochrome P450 2D6): 20000 nM
EC50 [15]: 10000 nM
clearance [16]: 29 mL/min/kg
Vd [17]: 2.1 L/kg
half-life [18]: 2.5 h
CLint scaled [19]: 200 mL/min/kg
Vd [20]: 0.8 L/kg
half-life [21]: 6 h
CLint scaled [22]: 610 mL/min/kg
Vd [23]: 0.3 L/kg
half-life [24]: 1.3 h
EC90 (Mus musculus [25]): 360 nM
concentration at 1.75 h [26]: 3.27 µM
concentration at 1.75 h [27]: 6.64 µM
concentration at 1.75 h [28]: 8.86 µM
IC90 (Mus musculus [30]): 220 nM
bioavailability [31]: 2%
bioavailability [32]: 100%
bioavailability [33]: 25%
pKa [35]: 5.4
pKa [36]: 9
Emax (PXR): 80%
logD [37]: 1.7
clearance [38]: 4.5 mL/min/kg
clearance [39]: 11 mL/min/kg
Cp(f) [40]: 1.5 µM
IC50 (Mus musculus [41]; Mus musculus, C57BL/6J): 4080 nM
IC90 (Mus musculus [41]; time 1.75 hrs): 6040 nM
CL [42]: 1670 mL/min/kg
Compound: CN[C@H](CNc1cc(F)c(S(=O)(=O)Nc2ncc(F)s2)cc1Cl)CC(C)(C)C.Cl
Ratio IC50 [29]: 60
IC90 at 5 min (Nav1.5): 3600 nM
Ratio IC50 [34]: >390

IC50 [1]: 240 nM
IC50 [2]: > 34000 nM
Papp [3]: 10 ×10⁻⁶ cm/s
CL [42]: 4820 mL/min/kg
Compound: CN[C@H](CNc1cc(F)c(S(=O)(=O)Nc2nccs2)cc1Cl)Cc1ccccc1

IC50 [1]: 5540 nM
IC50 [2]: > 34000 nM
Papp [3]: 3 ×10⁻⁶ cm/s
CL [42]: 380 mL/min/kg
Compound: CN[C@H](CNc1cc(F)c(S(=O)(=O)Nc2ncc(F)s2)cc1Cl)CC1CC1

IC50 [1]: 720 nM
IC50 [2]: > 34000 nM
Papp [3]: 7 ×10⁻⁶ cm/s
CL [42]: 830 mL/min/kg
Compound: CN[C@H](CNc1cc(F)c(S(=O)(=O)Nc2ncc(F)s2)cc1Cl)CC1(C)CC1

IC50 [1]: 1780 nM
IC50 [2]: > 34000 nM
Papp [3]: 5 ×10⁻⁶ cm/s
CL [42]: 8090 mL/min/kg
Compound: CN[C@H](CNc1cc(F)c(S(=O)(=O)Nc2ncc(F)s2)cc1Cl)CC1CCC1

IC50 [1]: 400 nM
IC50 [2]: > 34000 nM
Papp [3]: 8 ×10⁻⁶ cm/s
CL [42]: 3020 mL/min/kg
Compound: CN[C@H](CNc1cc(F)c(S(=O)(=O)Nc2ncc(F)s2)cc1Cl)Cc1ccccc1

IC50 [1]: 900 nM
IC50 [2]: 860 nM
Compound: CC1(CNc2cc(F)c(S(=O)(=O)Nc3nccs3)cc2Cl)CCCN1 (stereo in doubt; 5)

More lines, now with the values behind:

Compound: CN[C@H](CNc1cc(F)c(S(=O)(=O)Nc2ncc(F)s2)cc1Cl)CC12CC(C1)C2
IC50 [1]: 120 nM
IC50 [2]: > 34000 nM
Papp [3]: 10 ×10⁻⁶ cm/s
CL [42]: 2300 mL/min/kg

Compound: CN(C)[C@H](CNc1cc(F)c(S(=O)(=O)Nc2nccs2)cc1Cl)Cc1ccccc1
IC50 [1]: 850 nM
IC50 [2]: > 34000 nM

Compound: CN[C@H](CNc1cc(F)c(S(=O)(=O)Nc2ncc(F)s2)cc1Cl)C[Si](C)(C)C
IC50 [1]: 44 nM
IC50 [2]: 3130 nM
CL [42]: 500 mL/min/kg

Compound: O=S(=O)(Nc1nccs1)c1cc(Cl)c(NCC2(Cc3ccccc3)CCCN2)cc1F (configuration not stated)
IC50 [1]: 25 nM
IC50 [2]: 420 nM
Papp [3]: 13 ×10⁻⁶ cm/s
CL [42]: 5830 mL/min/kg

Compound: N[C@H](CNc1cc(F)c(S(=O)(=O)Nc2nccs2)cc1Cl)Cc1ccccc1
IC50 [1]: > 34000 nM
IC50 [2]: > 34000 nM

Compound: CC1(CNc2cc(F)c(S(=O)(=O)Nc3nccs3)cc2Cl)CCCN1 (stereo in doubt; 4)
IC50 [1]: 2970 nM
IC50 [2]: 2080 nM

Compound: O=S(=O)(Nc1nccs1)c1cc(Cl)c(NCC2CCCN2)cc1F (stereo in doubt; 6)
IC50 [1]: > 34000 nM
IC50 [2]: > 34000 nM

Compound: O=S(=O)(Nc1nccs1)c1cc(Cl)c(NCC2CCCN2)cc1F (stereo in doubt; 7)
IC50 ([1]; hek293): > 34000 nM
IC50 ([2]; hek293): > 34000 nM

Compound: CNC(C)(CNc1cc(F)c(S(=O)(=O)Nc2nccs2)cc1Cl)Cc1ccccc1 (stereo in doubt; 9)
IC50 [1]: > 34000 nM
IC50 [2]: > 34000 nM

Compound: CNC(C)(CNc1cc(F)c(S(=O)(=O)Nc2nccs2)cc1Cl)Cc1ccccc1 (stereo in doubt; 10)
IC50 [1]: 1140 nM
IC50 ([2]; hek293): > 34000 nM
